Measurements collected from several papers.
Each line is one published result; the experiments were not run side by side.
Observed: metabolic stability
Host: rat

SMILES	test system	setting	measurement	value
O=C1CCC(N2Cc3c(ccc4c3OCC43CCN(Cc4ccccc4)CC3)C2=O)C(=O)N1 (centres unmarked)	liver microsomes	1 µM	scaled CLint	22 mL/min/kg
O=c1[nH]c2ccccc2n1C1CCN(CCCC(c2ccc(F)cc2)c2ccc(F)cc2)CC1	liver microsomes	100 ng/mL	microsomal CLint	8.7 µL/min/mg
Cc1[nH]c(C)c(S(=O)(=O)Nc2ccc(S(=O)(=O)F)c(Cl)c2)c1C(=O)N1CCC(F)(F)C1	liver microsomes	–	microsomal CLint	63.7 µL/min/mg
C[C@]12CC[C@H]3[C@@H](CCC4=CC(=O)CC[C@@]43C)[C@@H]1CC[C@@H]2O	liver microsomes	1 µM, pH 7.4	scaled CLint	2500 mL/min/kg
NCCOCC(=O)N1CCCC(C(=O)NCc2nc(-c3ccc(-c4ccc(F)cc4)cc3)cs2)C1 (centres unmarked)	liver microsomes	–	scaled CLint	< 7 mL/min/kg
CC(C)CC(=O)OC[C@H]1O[C@@](C#N)(c2ccc3c(N)ncnn23)[C@H](O)[C@@H]1O	hepatocytes	5 µM	hepatocyte CLint	> 318 µL/min/10⁶ cells
C[C@]12CC[C@H]3[C@@H](CCC4=CC(=O)CC[C@@]43C)[C@@H]1CC[C@@H]2O	liver microsomes	–	microsomal CLint	893 µL/min/mg
Cc1[nH]c(C)c(S(=O)(=O)Nc2ccc(S(F)(F)(F)(F)F)cc2)c1C(=O)N1CCC(F)(F)C1	liver microsomes	–	microsomal CLint	39 µL/min/mg
